According to ChEMBL document CHEMBL1136556, “Synthesis and SAR of alpha-acylaminoketone ligands for control of gene expression” (2003):

Assays:
Format in all cases: functional
[1] = molecular target: T1, Ecdysone receptor (Bombyx mori) (UniProt P49881); experiment: Agonist activity against Bombyx mori ecdysone receptor
T1 sequence (whole entry): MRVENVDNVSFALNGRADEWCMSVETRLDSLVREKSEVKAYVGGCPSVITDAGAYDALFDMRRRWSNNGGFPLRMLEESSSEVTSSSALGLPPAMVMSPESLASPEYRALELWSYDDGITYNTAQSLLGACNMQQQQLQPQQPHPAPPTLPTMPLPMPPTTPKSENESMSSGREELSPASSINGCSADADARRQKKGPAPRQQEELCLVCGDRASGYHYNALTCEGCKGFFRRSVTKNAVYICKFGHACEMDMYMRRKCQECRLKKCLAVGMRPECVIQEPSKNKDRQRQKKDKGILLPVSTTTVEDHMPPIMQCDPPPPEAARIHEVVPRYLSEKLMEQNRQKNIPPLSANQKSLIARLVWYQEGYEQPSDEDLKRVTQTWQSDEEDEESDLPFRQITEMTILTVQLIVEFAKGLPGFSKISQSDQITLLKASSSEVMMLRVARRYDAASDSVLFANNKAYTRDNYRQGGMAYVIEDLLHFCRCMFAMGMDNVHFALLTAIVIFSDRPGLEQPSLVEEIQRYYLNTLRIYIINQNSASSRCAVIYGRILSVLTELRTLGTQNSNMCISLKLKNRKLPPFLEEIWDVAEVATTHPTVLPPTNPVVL
Outline: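 HEK-293 clone Z3 stably expressing Bombyx mori EcR with a β-galactosidase reporter under an ecdysone response element. Cells seeded at 2.5 × 10⁴ cells mL⁻¹ and held 24 h at 37 °C, 5% CO₂. Ligands from 10 mM DMSO stocks were diluted 100-fold in medium (final DMSO 0.03%). Luminescence read at 48 h; dose-response value is the dose giving 50% of maximal transactivation.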

HEK293 = experiment: Dose response transactivation assay result expressed as dose affording 50% of max transactivation; conditions: Homo sapiens, read-out: LC50
Outline: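 HEK-293 clone Z3 engineered to express Bombyx mori EcR, with a β-galactosidase gene under an ecdysone response element. Cells seeded at 2.5 × 10⁴ cells mL⁻¹, grown 24 h at 37 °C in 5% CO₂, then dosed across a concentration series from 10 mM DMSO stocks. Final DMSO 0.03%. Bioluminescent β-gal readout at 48 h; value is dose giving 50% of maximum transactivation.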

[2] = Ratio of max level of gene expression of compound to max level of gene expression with compound 1d
Outline: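 Dose-response assay in Z3 HEK-293 cells (Bombyx mori EcR, ecdysone response element–β-galactosidase reporter), 48 h ligand exposure, final DMSO 0.03%, bioluminescent read-out. Value is the compound's maximal reporter expression divided by the maximal expression given by the reference dibenzoylhydrazine ecdysone agonist.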

| SMILES | Fold induction [1] | EC50 (transactivation) (HEK293) | Rel Max FI [2] |
| --- | --- | --- | --- |
| Cc1ccccc1C(=O)NC1(C(=O)c2ccccc2)CCCC1 | 2 |  |  |
| Cc1ccccc1C(=O)NC(C)(C)C(=O)c1ccccc1 | 1 |  |  |
| COc1cccc(C(=O)NC(C)(C(=O)c2ccccc2C)C(C)C)c1C (stereo unspecified) | 452 | 18 µM | 0.26 |
| COc1ccc(C(=O)C2(NC(=O)c3cccc(OC)c3C)CCCC2)cc1 | 5 |  |  |
| CCC(CC)(NC(=O)c1cccc(OC)c1C)C(=O)c1ccc(F)cc1 | 60 | 13.7 µM | 0.04 |
| COc1cccc(C(=O)NC(C)(C(=O)c2ccccc2)C(C)C)c1C (stereo unspecified) | 71 | 33.3 µM | 0.04 |
| CCC(CC)(NC(=O)c1cccc(OC)c1C)C(=O)c1ccccc1C | 5 |  |  |
| CC(C)(NC(=O)c1ccccc1)C(=O)c1ccccc1 | 1 |  |  |
| COc1cccc(C(=O)NC2(C(=O)c3ccccc3)CCCC2)c1C | 71 | 2.7 µM | 0.14 |
| CCC(CC)(NC(=O)c1cccc(OC)c1C)C(=O)c1ccc(OC)cc1 | 4 |  |  |
| COc1cccc(C(=O)C2(NC(=O)c3cccc(OC)c3C)CCCC2)c1 |  |  | 0.12 |
| CCC(CC)(NC(=O)c1cccc(OC)c1C)C(=O)c1ccc(C)cc1 | 8 |  |  |
| CCC(CC)(NC(=O)c1cccc(OC)c1C)C(=O)c1cccc(OC)c1 | 256 | 33.3 µM | 0.01 |
| COc1cccc(C(=O)NC2(C(=O)c3cccc(C)c3)CCCC2)c1C | 291 | 3.4 µM | 0.46 |
| CCC(CC)(NC(=O)c1cccc(OC)c1C)C(=O)c1ccc(F)c(C)c1 | 223 | 10.4 µM | 0.07 |
| COc1cccc(C(=O)NC2(C(=O)c3ccccc3)CCCC2)c1 | 2 |  |  |
| COc1cccc(C(=O)NC(C)(C)C(=O)c2ccccc2)c1C | 2 |  |  |
| COc1cccc(C(=O)NC(C)(C(=O)c2cccc(C)c2)C(C)C)c1C (stereo unspecified) | 370 | 8.6 µM | 0.47 |
| COc1cccc(C(=O)NC2(C(=O)c3ccccc3C)CCCC2)c1C | 30 |  |  |

| SMILES | Fold induction [1] | EC50 (transactivation) (HEK293) | Rel Max FI [2] |
| --- | --- | --- | --- |
| COc1cccc(C(=O)NC2(C(=O)c3ccc(F)c(C)c3)CCCC2)c1C | 487 | 3.5 µM | 0.43 |
| CCC(CC)(NC(=O)c1cccc(OC)c1C)C(=O)c1ccccc1 | 11 |  |  |
| CC(C)(NC(=O)c1ccc2c(c1)OCO2)C(=O)c1ccccc1 | 1 |  |  |
| CCC(CC)(NC(=O)c1cccc(OC)c1C)C(=O)c1cccc(C)c1 | 525 | 6.6 µM | 0.25 |
| COc1cccc(C(=O)NC2(C(=O)c3cc(C)cc(C)c3)CCCC2)c1C | 660 | 1.9 µM | 0.85 |
| COc1ccccc1C(=O)C(C)(NC(=O)c1cccc(OC)c1C)C(C)C (stereo unspecified) | 599 | 15 µM | 0.2 |
| COc1cccc(C(=O)NC(C)(C(=O)c2ccc(C)cc2)C(C)C)c1C (stereo unspecified) | 31 | 20 µM | 0.05 |
| COc1cccc(C(=O)NC(C)(C(=O)c2ccc(F)c(C)c2)C(C)C)c1C (stereo unspecified) |  |  | 0.24 |
| COc1ccccc1C(=O)C1(NC(=O)c2cccc(OC)c2C)CCCC1 | 1200 | 5.2 µM | 0.7 |
| O=C(NC1(C(=O)c2ccccc2)CCCC1)c1ccccc1 | 2 |  |  |
| COc1cccc(C(=O)NC2(C(=O)c3ccc(C)cc3)CCCC2)c1C | 21 |  |  |
| CCC(CC)(NC(=O)c1cccc(OC)c1C)C(=O)c1cc(C)cc(C)c1 | 1000 | 4.5 µM | 0.6 |
| CCc1ccc(C(=O)NC(C)(C)C(=O)c2ccccc2)cc1 | 2 |  |  |
| COc1cccc(C(=O)NC(C)(C)C(=O)c2ccccc2)c1 | 1 |  |  |
| CCC(CC)(NC(=O)c1cccc(OC)c1C)C(=O)c1ccccc1OC | 384 | 6.2 µM | 0.29 |
| COc1cccc(C(=O)NC(C)(C(=O)c2cc(C)cc(C)c2)C(C)C)c1C (stereo unspecified) | 751 | 2.1 µM | 0.75 |
| O=C(NC1(C(=O)c2ccccc2)CCCC1)c1ccc2c(c1)OCO2 | 1 |  |  |
| COc1cccc(C(=O)NC2(C(=O)c3ccc(F)cc3)CCCC2)c1C | 218 | 15 µM | 0.14 |
| COc1cccc(C(=O)C(C)(NC(=O)c2cccc(OC)c2C)C(C)C)c1 (stereo unspecified) | 35 | 25.5 µM | 0.12 |
